Measured values taken from PMC6585844 (Clinical Pharmacology in Drug Development, 2018).
Where “and” joins values, the source holds several entries; their conditions need not be identical. Identical values can stand only once. Like-named read-outs stand apart in the source and are kept apart here.

Assays:
[1] = tested on: hypokalemic PP and hyperkalemic PP; settings: doses from approximately 100 to 200 mg/day, versus placebo; cited from earlier work
[2] = type: in vivo, human; settings: for AUC0‐t, mean ± SD: fasted, plasma to 48 h
How it was run: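 Healthy adults, cohorts A–E (n = 6 each), single oral tablet dose (25–400 mg) with 8 oz water after ≥10 h fast plus 4 h more. Potassium-EDTA plasma sampled predose and 0.5–48 h, stored −70°C ≤62 days, solid-supported liquid-liquid extraction. AUC0-t by trapezoidal method; AUC0-∞ = AUC0-t + Clast/λ. BQL values taken as zero. Power-model dose proportionality with 95% CI.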

[3] = Multiple‐dose; type: in vivo, human; settings: for AUCτ, mean ± SD: after last of 9 multiple doses; for Cmax / Tmax: human, plasma, oral
How it was run: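 After the single dose, the same subjects took the assigned dose twice daily, 9 doses, with only a morning dose on the final day. Morning doses were fasted; evening doses were taken without regard to meals. Plasma was sampled predose on days 3–7 (A–D) or 4–8 (E), then 0.5–12 h postdose. AUCτ by trapezoidal method; fluctuation 100*(Cmax−Cmin)/Cavg; accumulation as AUCτ/AUC0-t.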

[4] = Safety/tolerability; type: in vivo, human
How it was run: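 Open-label oral dose escalation. Cohorts A–E received 10 doses (1 single, then 9 twice daily). Cohort F (n = 6) took titrated twice-daily doses of 100–800 mg/day on days 1–14, up to 28 doses, and was assessed for safety only. Vital signs were taken at screening, baseline and each study day, with a 12-lead ECG at screening. AEs were recorded when reported.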

[5] = tested on: cytochrome P450 (CYP) 2C9; settings: cited from earlier work
[6] = Cohort A 25 mg single oral dose (n = 6)
[7] = Cohort B 50 mg single oral dose (n = 6)
[8] = Cohort C 100 mg single oral dose (n = 6)
[9] = Cohort D 200 mg single oral dose (n = 6)
[10] = Cohort E 400 mg single oral dose (n = 6)
[11] = Cohort A (n = 6): 1 × 25 mg then 9 × 25 mg BID
[12] = Cohort B (n = 6): 1 × 50 mg then 9 × 50 mg BID
[13] = Cohort C (n = 6): 1 × 100 mg then 9 × 100 mg BID
[14] = Cohort D (n = 6): 1 × 200 mg then 9 × 200 mg BID
[15] = Cohort E (n = 6): 1 × 400 mg then 9 × 400 mg BID
[16] = Cohort F (n = 6): dose titration 50 to 400 mg BID, up to 28 doses

NS(=O)(=O)c1cc(Cl)c(Cl)c(S(N)(=O)=O)c1 [dichlorphenamide]
Frequency and severity of attacks in primary periodic paralysis [1]: significant reduction | AUC0‐∞, mean ± SD [2, 6]: 5908 ± 3959 ng˙h/mL | AUC0‐t, mean ± SD [2, 6]: 2327 ± 731 ng˙;h/mL | AUC0‐∞, mean ± SD [2, 7]: 14,734 ± 4555 ng˙h/mL | AUC0‐t, mean ± SD [2, 7]: 7897 ± 2055 ng˙;h/mL | AUC0‐∞, mean ± SD [2, 8]: 28,901 ± 13,317 ng˙h/mL | AUC0‐t, mean ± SD [2, 8]: 19,119 ± 7317 ng˙;h/mL | AUC0‐∞, mean ± SD [2, 9]: 66,456 ± 26,211 ng˙h/mL | AUC0‐t, mean ± SD [2, 9]: 38,132 ± 8249 ng˙;h/mL | AUC0‐∞, mean ± SD [2, 10]: 142,007 ± 16,279 ng˙h/mL | AUC0‐t, mean ± SD [2, 10]: 88,243 ± 12,616 ng˙;h/mL | half-life ([2]; human, plasma, oral): 32 to 68 h | Tmax ([2]; human, plasma, oral, Median Tmax, range across doses, single doses 25–400 mg): 1.5 to 3 h | Cmax ([2]; human, plasma, po, 25 mg): 298 ± 77 ng/mL | half-life ([2]; human, plasma, po, 25 mg): 68.4 ± 35 h | Cmax ([2]; human, plasma, po, 50 mg): 709 ± 490 ng/mL | half-life ([2]; human, plasma, po, 50 mg): 51.4 ± 24 h | Cmax ([2]; human, plasma, po, 100 mg): 1510 ± 909 ng/mL | half-life ([2]; human, plasma, po, 100 mg): 31.9 ± 11 h | Cmax ([2]; human, plasma, po, 200 mg): 3030 ± 1210 ng/mL | half-life ([2]; human, plasma, po, 200 mg): 41 ± 17 h | Cmax ([2]; human, plasma, po, 400 mg): 6320 ± 1280 ng/mL | half-life ([2]; human, plasma, po, 400 mg): 38.6 ± 8 h | Slope for LnAUC0‐t (dose proportionality, power model), with 95%CI ([2]; single doses 25–400 mg): 1.29 (95%CI, 1.18‐1.40) | Slope for LnCmax (dose proportionality, power model), with 95%CI ([2]; single doses 25–400 mg): 1.11 (95%CI, 0.97‐1.26) | Cavg, mean ± SD ([3]; Cohort A 25 mg BID (n = 5)): 837 ± 274 ng/mL | AUCτ, mean ± SD ([3]; Cohort A 25 mg BID (n = 5)): 10,038 ± 3283 ng˙h/mL | Cavg, mean ± SD ([3]; Cohort B 50 mg BID (n = 6)): 1527 ± 549 ng/mL | AUCτ, mean ± SD ([3]; Cohort B 50 mg BID (n = 6)): 18,329 ± 6593 ng˙h/mL | Cavg, mean ± SD ([3]; Cohort C 100 mg BID (n = 6)): 3122 ± 1108 ng/mL | AUCτ, mean ± SD ([3]; Cohort C 100 mg BID (n = 6)): 37,468 ± 13,298 ng˙h/mL | Cavg, mean ± SD ([3]; Cohort D 200 mg BID (n = 5)): 7080 ± 2854 ng/mL | AUCτ, mean ± SD ([3]; Cohort D 200 mg BID (n = 5)): 84,960 ± 34,245 ng˙h/mL | Cavg, mean ± SD ([3]; Cohort E 400 mg BID (n = 3)): 17,298 ± 5219 ng/mL | AUCτ, mean ± SD ([3]; Cohort E 400 mg BID (n = 3)): 207,577 ± 62,626 ng˙h/mL | Cmax ([3]; 25 mg): 1150 ± 239 ng/mL | Tmax ([3]; 25 mg): 2 h | Cmax ([3]; 50 mg): 2220 ± 959 ng/mL | Tmax ([3]; 50 mg): 3 h | Cmax ([3]; 100 mg): 4870 ± 1890 ng/mL | Tmax ([3]; 100 mg): 1.5 h | Cmax ([3]; 200 mg): 10700 ng/mL | Tmax ([3]; 200 mg): 2 h | Cmax ([3]; 400 mg): 26600 ng/mL | Tmax ([3]; 400 mg): 1 h | Slope for LnAUCτ (dose proportionality, power model), with 95%CI ([3]; multiple doses 25–400 mg BID): 1.09 (95%CI, 0.92–1.26) | Slope for LnCmax (dose proportionality, power model), with 95%CI ([3]; multiple doses 25–400 mg BID): 1.13 (95%CI, 0.95–1.31) | Accumulation ratios of AUCτ/AUC0‐t ([3]; multiple‐ versus single‐dose phase): greater than 1 | Tolerability for extended use ([4]; 800 mg total daily dose, short‐term study): intolerable for extended use | Blood potassium decreased, TEAE of any severity, subjects [4, 11]: 0 | Dizziness, TEAE of any severity, subjects [4, 11]: 0 | Dysgeusia, TEAE of any severity, subjects [4, 11]: 0 | Dyspnea, TEAE of any severity, subjects [4, 11]: 0 | Oral paresthesia, TEAE of any severity, subjects [4, 11]: 0 | Paresthesia, TEAE of any severity, subjects [4, 11]: 0 | Subjects discontinuing due to TEAE [4, 11]: 0 n (%) | Subjects reporting at least 1 TEAE [4, 11]: 1 (16.7) n (%) | Subjects reporting at least 1 serious TEAE [4, 11]: 0 n (%) | Total TEAEs reported [4, 11]: 1 | Treatment‐related AEs reported [4, 11]: 0 | Blood potassium decreased, TEAE of any severity, subjects [4, 12]: 0 | Dizziness, TEAE of any severity, subjects [4, 12]: 0 | Dysgeusia, TEAE of any severity, subjects [4, 12]: 0 | Dyspnea, TEAE of any severity, subjects [4, 12]: 0 | Oral paresthesia, TEAE of any severity, subjects [4, 12]: 0 | Paresthesia, TEAE of any severity, subjects [4, 12]: 0 | Subjects discontinuing due to TEAE [4, 12]: 0 n (%) | Subjects reporting at least 1 TEAE [4, 12]: 1 (16.7) n (%) | Subjects reporting at least 1 serious TEAE [4, 12]: 0 n (%) | Total TEAEs reported [4, 12]: 3 | Treatment‐related AEs reported [4, 12]: 2 | Blood potassium decreased, TEAE of any severity, subjects [4, 13]: 1 (16.7) | Dizziness, TEAE of any severity, subjects [4, 13]: 0 | Dysgeusia, TEAE of any severity, subjects [4, 13]: 0 | Dyspnea, TEAE of any severity, subjects [4, 13]: 0 | Oral paresthesia, TEAE of any severity, subjects [4, 13]: 0 | Paresthesia, TEAE of any severity, subjects [4, 13]: 2 (33.3) | Subjects discontinuing due to TEAE [4, 13]: 0 n (%) | Subjects reporting at least 1 TEAE [4, 13]: 4 (66.7) n (%) | Subjects reporting at least 1 serious TEAE [4, 13]: 0 n (%) | Total TEAEs reported [4, 13]: 16 | Treatment‐related AEs reported [4, 13]: 14 | Blood potassium decreased, TEAE of any severity, subjects [4, 14]: 0 | Dizziness, TEAE of any severity, subjects [4, 14]: 4 (66.7) | Dysgeusia, TEAE of any severity, subjects [4, 14]: 3 (50.0) | Dyspnea, TEAE of any severity, subjects [4, 14]: 3 (50.0) | Oral paresthesia, TEAE of any severity, subjects [4, 14]: 1 (16.7) | Paresthesia, TEAE of any severity, subjects [4, 14]: 2 (33.3) | Subjects discontinuing due to TEAE [4, 14]: 1 n (%) and 1 (16.7) n (%) | Subjects reporting at least 1 TEAE [4, 14]: 6 (100) n (%) | Subjects reporting at least 1 serious TEAE [4, 14]: 0 n (%) | Total TEAEs reported [4, 14]: 36 | Treatment‐related AEs reported [4, 14]: 33 | Blood potassium decreased, TEAE of any severity, subjects [4, 15]: 1 (16.7) | Dizziness, TEAE of any severity, subjects [4, 15]: 3 (50.0) | Dysgeusia, TEAE of any severity, subjects [4, 15]: 1 (16.7) | Dyspnea, TEAE of any severity, subjects [4, 15]: 1 (16.7) | Oral paresthesia, TEAE of any severity, subjects [4, 15]: 1 (16.7) | Paresthesia, TEAE of any severity, subjects [4, 15]: 4 (66.7) | Subjects discontinuing due to TEAE [4, 15]: 3 n (%) and 3 (50.0) n (%) | Subjects reporting at least 1 TEAE [4, 15]: 6 (100) n (%) | Subjects reporting at least 1 moderate TEAE [4, 15]: 1 (16.7) n (%) | Subjects reporting at least 1 serious TEAE [4, 15]: 0 n (%) | Total TEAEs reported [4, 15]: 42 | Treatment‐related AEs reported [4, 15]: 39 | Dizziness, TEAE of any severity, subjects [4, 16]: 0 | Dysgeusia, TEAE of any severity, subjects [4, 16]: 0 | Dyspnea, TEAE of any severity, subjects [4, 16]: 1 (16.7) | Oral paresthesia, TEAE of any severity, subjects [4, 16]: 0 | Paresthesia, TEAE of any severity, subjects [4, 16]: 2 (33.3) | Subjects discontinuing due to TEAE [4, 16]: 6 n (%) and 6 (100) n (%) | Subjects reporting at least 1 TEAE [4, 16]: 6 (100) n (%) | Subjects reporting at least 1 moderate TEAE [4, 16]: 2 (33.3) n (%) | Subjects reporting at least 1 serious TEAE [4, 16]: 1 (16.7) n (%) | Total TEAEs reported [4, 16]: 50 | Treatment‐related AEs reported [4, 16]: 40 | TEAEs reported as moderate ([4]; all cohorts): 7 | Dizziness, number of subjects ([4]; all cohorts (N = 36)): 7 subjects | Paresthesia (including oral), number of subjects ([4]; all cohorts (N = 36)): 12 subjects | Subjects reporting at least 1 TEAE in gastrointestinal system organ class ([4]; all cohorts (N = 36)): 28% | Subjects reporting at least 1 TEAE in nervous system organ class ([4]; all cohorts (N = 36)): 50% | Subjects withdrawn/discontinued due to AEs ([4]; all cohorts, 36 enrolled): 10 subjects | Changes in vital signs or ECG findings ([4]; any subject): No clinically relevant changes | Serum potassium, clinically significant reduction in 1 subject ([4]; cohort C, poststudy): 2.8 mmol/L | Serious TEAE of rash requiring brief hospitalization, subjects ([4]; cohort F): 1 subject | Subjects with below‐normal serum potassium ([4]; cohort F): 5 of 6 | Discontinuations to which hypokalemia contributed ([4]; cohort F (all 800 mg/day)): 5 of 6 | Serum potassium, lowest recorded value ([4]; cohort F, multiple study time points): 2.8 mmol/L | Subjects with clinically significant reductions in serum potassium ([4]; cohorts A through E, poststudy): 2 subjects | Subjects with at least one mild‐to‐moderate AE ([4]; cohorts D, E, and F): 100% | Effect on CYP2C9‐mediated 7‐methoxy‐4‐(trifluoromethyl)coumarin (MFC) metabolism [5]: relatively weak activator
